We go through 3 molecules from ChEMBL document CHEMBL1123463, “Two stereoisomeric imidazoline derivatives: synthesis and optical and alpha 2-adrenoceptor activities” (J Med Chem, 1986).

The structures appear in SMILES notation.

Assay [1] has as its system Rattus norvegicus. Nature of the assay: Maximal decrease of arterial blood pressure(MAP) after intravenous injection of compound at a dose of 5.61ug/kg in rats. The assay is classed as functional. A digest of the protocol:
(§1)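 Male normotensive Wistar rats (200-350 g) anesthetized with ip sodium pentobarbitone 75.0 mg/kg; trachea cannulated, spontaneous breathing, rectal temperature ca. 37 °C. Arterial pressure recorded continuously. After ~20 min stabilization, single iv injection in saline (1 mL/kg; doses as hydrochloride), one injection per animal. Read-out: maximal fall in mean arterial pressure.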

Assay [2] relates to Rattus norvegicus. The assay is described as follows: Maximal decrease of arterial blood pressure (MAP) after intravenous injection of compound at a dose of 3.16 ug/kg in rats. Type of assay: functional. A digest of the protocol: as §1
For assay [3], the system named is Rattus norvegicus. Nature of the assay: Maximal decrease of arterial blood pressure (MAP) after intravenous injection of compound at a dose of 1 ug/kg in rats. The assay is classed as functional. A digest of the protocol:
as §1

Assay [4] relates to Rattus norvegicus. Nature of the assay: Maximal decrease of heart rate calculated as bradycardiac activity after intravenous injection of 3.16 ug/kg in rats. The assay is classed as functional. A digest of the protocol:
(§2)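 Anesthetized male normotensive Wistar rats (200-350 g; ip sodium pentobarbitone 75.0 mg/kg), cannulated trachea, kept at ca. 37 °C rectal. Pulse rate recorded continuously; following ~20 min stabilization each rat received one iv dose in saline (1 mL/kg, expressed as hydrochloride). Maximal fall in heart rate measured.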

Assay [5] concerns Rattus norvegicus. The assay is described as follows: Maximal decrease of heart rate calculated as bradycardiac activity after intravenous injection of 5.61ug/kg in rats. Type of assay: functional. A digest of the protocol:
as §2

Assay [6] has as its target T1, Adrenergic receptor alpha-2 (Rattus norvegicus, UniProt P22086+P19328+P22909).
T1 sequence (P22086 whole entry): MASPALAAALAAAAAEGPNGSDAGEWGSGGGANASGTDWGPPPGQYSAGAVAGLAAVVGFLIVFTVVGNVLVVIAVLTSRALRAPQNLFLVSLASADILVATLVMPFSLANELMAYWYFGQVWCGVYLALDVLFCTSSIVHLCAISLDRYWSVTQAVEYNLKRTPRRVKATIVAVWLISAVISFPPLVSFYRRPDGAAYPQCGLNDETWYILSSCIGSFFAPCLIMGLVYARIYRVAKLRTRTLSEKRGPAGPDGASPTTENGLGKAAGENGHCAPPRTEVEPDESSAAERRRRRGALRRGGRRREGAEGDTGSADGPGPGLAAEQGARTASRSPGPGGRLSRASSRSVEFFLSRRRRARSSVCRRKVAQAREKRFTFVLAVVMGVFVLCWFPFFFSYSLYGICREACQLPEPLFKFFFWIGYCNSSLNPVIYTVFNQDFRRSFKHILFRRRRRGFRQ
T1 sequence (P19328 whole entry): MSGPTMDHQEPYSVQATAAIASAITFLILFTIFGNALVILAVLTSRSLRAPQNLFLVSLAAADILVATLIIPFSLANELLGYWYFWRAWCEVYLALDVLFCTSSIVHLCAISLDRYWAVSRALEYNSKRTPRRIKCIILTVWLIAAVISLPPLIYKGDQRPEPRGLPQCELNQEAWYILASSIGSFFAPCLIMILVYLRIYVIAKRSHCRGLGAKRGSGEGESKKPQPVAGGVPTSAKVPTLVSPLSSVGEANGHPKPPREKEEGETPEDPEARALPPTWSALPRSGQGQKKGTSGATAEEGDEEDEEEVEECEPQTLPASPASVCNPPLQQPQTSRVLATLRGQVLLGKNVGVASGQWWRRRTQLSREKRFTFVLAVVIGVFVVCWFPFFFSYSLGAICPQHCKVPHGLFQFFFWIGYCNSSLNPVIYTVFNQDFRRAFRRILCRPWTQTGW
T1 sequence (P22909 whole entry): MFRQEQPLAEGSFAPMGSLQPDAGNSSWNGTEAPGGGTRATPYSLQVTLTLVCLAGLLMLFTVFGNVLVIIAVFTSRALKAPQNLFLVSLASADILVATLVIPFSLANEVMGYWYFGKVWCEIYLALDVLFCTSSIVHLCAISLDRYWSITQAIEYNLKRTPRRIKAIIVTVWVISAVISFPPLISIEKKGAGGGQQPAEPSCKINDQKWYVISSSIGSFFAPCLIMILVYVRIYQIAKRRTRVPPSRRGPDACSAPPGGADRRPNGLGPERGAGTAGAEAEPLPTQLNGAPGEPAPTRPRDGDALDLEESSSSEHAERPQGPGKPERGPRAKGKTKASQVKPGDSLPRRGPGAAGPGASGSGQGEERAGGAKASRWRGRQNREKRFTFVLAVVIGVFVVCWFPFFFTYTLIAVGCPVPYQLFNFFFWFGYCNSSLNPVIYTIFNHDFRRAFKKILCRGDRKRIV
Nature of the assay: Compound was tested for its ability to inhibit specific binding of [3H]clonidine to alpha-2-adrenoceptor in rat brain. Type of assay: tissue-based.

In assay [7] the test system is Rattus norvegicus. The assay is described as follows: Maximal decrease of heart rate calculated as bradycardiac activity after intravenous injection of 1 ug/kg in rats. Type of assay: functional. The essentials: as §2
The test system of assay [8] is Rattus norvegicus. The assay is described as follows: Maximal decrease of heart rate calculated as bradycardiac activity after intravenous injection of 10 ug/kg in rats. The assay is classed as functional. The essentials: as §2
Assay [9] has as its system Rattus norvegicus. Nature of the assay: Maximal decrease of arterial blood pressure (MAP) after intravenous injection of compound at a dose of 10 ug/kg in rats. The assay is classed as functional. The essentials:
as §1

Assay [10] deals with T1, Adrenergic receptor alpha-2. Nature of the assay: Compound was tested for its ability to inhibit specific binding of [3H]clonidine to alpha-2 adrenergic receptor in rat brain. The assay is classed as tissue-based.
Assay [11] has as its system Rattus norvegicus. Nature of the assay: Maximal decrease of heart rate calculated as bradycardiac activity after intravenous injection of 0.561 ug/kg in rats. Type of assay: functional. A digest of the protocol:
as §2

Assay [12] concerns Rattus norvegicus. The assay is described as follows: Maximal decrease of arterial blood pressure (MAP)after intravenous injection of compound at a dose of 0.561 ug/kg in rats. The assay is classed as functional. A digest of the protocol: as §1

As a reminder, the IC50 is the midpoint of a concentration-inhibition curve. Read a high IC50 as weaker potency.

For `CC(Oc1c(Cl)cccc1Cl)C1=NCCN1.Cl` (stereo in doubt) [LOFEXIDINE HYDROCHLORIDE], the MAP with Rattus norvegicus [1] is -41.6 mmHg; in the assay on Rattus norvegicus [2], -29.8 mmHg; in the assay on Rattus norvegicus [3], -13.8 mmHg; in the assay with Rattus norvegicus [9], -53 mmHg. Besides, the Heart rate with Rattus norvegicus [4] is -97; with Rattus norvegicus [5], -96; in the assay with Rattus norvegicus [7] it was -46; with Rattus norvegicus [8], -134. Besides, the IC50 in assay [6] stood at 3.6 nM.
`CC(Oc1c(Cl)cccc1Cl)C1=NCCN1.Cl` (racemic) [LOFEXIDINE HYDROCHLORIDE] showed a half-maximal inhibitory concentration (IC50) in [10] of 7.25 nM. Further, the Heart rate is given as -52 with Rattus norvegicus [11]; -137 in the assay on Rattus norvegicus [4]; -132 in the assay on Rattus norvegicus [5]; -83 with Rattus norvegicus [7]; -138 with Rattus norvegicus [8]. The MAP is reported as -48.8 mmHg with Rattus norvegicus [1]; -37.6 mmHg in the assay with Rattus norvegicus [2]; -26.8 mmHg with Rattus norvegicus [3]; -22.6 mmHg in the assay on Rattus norvegicus [12]; -54.2 mmHg in the assay on Rattus norvegicus [9].
For `CC(Oc1c(Cl)cccc1Cl)C1=NCCN1.Cl` (single isomer, unassigned; (+)) [LOFEXIDINE HYDROCHLORIDE], the values for the MAP in the assay on Rattus norvegicus [2], with Rattus norvegicus [3] and in the assay on Rattus norvegicus [9] were -11.7 mmHg, -7.4 mmHg and -10.6 mmHg, respectively. In addition, the Heart rate with Rattus norvegicus [4] is -36; in the assay with Rattus norvegicus [7], -7; in the assay on Rattus norvegicus [8], -61. Moreover, the concentration for half-maximal inhibition (IC50) in [6] was found to be 43 nM.
